Source: paper PMC4894453 (Scientific Reports, 2014)
In brackets after ≈: the same amount, converted by molar mass. Like-named read-outs stand apart in the source and are kept apart here.

How the values were obtained:
[1] = system: Enterococcus faecalis ATCC 33186; assay: MIC, microbroth dilution, Enterococcus faecalis; format: cell-based; details: for MIC against Gram-positive bacteria, EF: Enterococcus faecalis ATCC 33186; for MIC: Enterococcus faecalis
[2] = system: Bacillus anthracis sterne; assay: microbe, parasite or virus in culture; format: cell-based; details: for MIC: Bacillus anthracis, read-out: MIC against Gram-positive bacteria, BA; for MIC against Gram-positive bacteria, BA: 18–20 h
S. aureus Newman [3] = assay: Membrane permeability by flow cytometry with propidium iodide; format: cell-based, Staphylococcus aureus; details: 10 μM, 30 min, concentrations causing dissipation of the membrane potential
Procedure, shortened: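 S. aureus Newman grown in Mueller-Hinton II broth to OD600 ≈ 0.3 and exposed to test compound at 10 μM for 30 min. Propidium iodide (10 μM) added for 10 min in the dark. Flow cytometry: 10,000 events, 488 nm excitation, red fluorescence; event histograms compared. Thioridazine at 100 μg/mL served as positive control.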

S. aureus Newman [4] = assay: Membrane potential by flow cytometry with DiOC2; format: cell-based, Staphylococcus aureus; details: DiOC2(3); for dissipation of the membrane potential: 10 μM, 30 min
Procedure, shortened: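 Exponential-phase S. aureus Newman (OD600 ≈ 0.3, Mueller-Hinton II broth) treated with test compound at 100, 10 or 1 μM for 30 min at 37°C. Cells stained 5 min with 30 μM DiOC2(3) and run on flow cytometry (10,000 events, 488 nm excitation, green and red emission). Red/green fluorescence ratio histograms compared. CCCP was the positive control; at least two independent samples.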

[5] = system: Bacillus subtilis ATCC 23857; assay: MIC, microbroth dilution, Bacillus subtilis; format: cell-based; details: for MIC: Bacillus subtilis, ATCC23857, read-out: MIC against Gram-positive bacteria, BS; for MIC against Gram-positive bacteria, BS: Bacillus subtilis ATCC 23857, 18–20 h
Procedure, shortened: (§1)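 CLSI microbroth dilution in Mueller-Hinton broth. Test compound at final 200–0.1 μg/ml, diluted from 10 mg/ml DMSO stocks. Plates incubated 18–20 h. MIC is the lowest concentration preventing visible growth.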

[6] = system: methicillin-resistant Staphylococcus aureus N315; assay: MIC, microbroth dilution, MRSA; format: cell-based; details: for MIC: Staphylococcus aureus, MRSA, read-out: MIC against Gram-positive bacteria, MRSA; for MIC against Gram-positive bacteria, MRSA: S. aureus N315, 18–20 h
Procedure, shortened: as §1

S. aureus Newman [7] = assay: Macromolecular synthesis, radiolabelled precursors; format: cell-based, Staphylococcus aureus; details: 1 and 4 × MIC, 20 min
Procedure, shortened: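 Three independent S. aureus Newman cultures grown to mid-log phase (OD600 ≈ 0.3), then pulsed with 1 μCi/mL [methyl-3H]thymidine, [5,6-3H]uridine or [4,5-3H]leucine. After 5 min, test compound added at 1 and 4× its Newman MIC for 20 min at 37°C. Cold 10% TCA precipitates collected on GF/C filters, washed with 95% ethanol and counted by scintillation; expressed as relative percent activity. Controls: novobiocin, rifampicin, tetracycline.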

[8] = system: Streptococcus pneumoniae R6; assay: MIC, microbroth dilution, Streptococcus pneumoniae; format: cell-based; details: for MIC: Streptococcus pneumoniae, R6, read-out: MIC against Gram-positive bacteria, SPn; for MIC against Gram-positive bacteria, SPn: Streptococcus pneumoniae R6, 18–20 h
Procedure, shortened: as §1

[9] = system: Vero cells (kidney epithelial cells; ATCC CCL-81); assay: Cytotoxicity, CellTiter-Glo viability; format: cell-based; details: for Selectivity index: Cytotox IC50/MIC against methicillin-susceptible S. aureus Newman; for Cytotox IC50: Vero kidney cells, 72 h, 50% reduction of viability
Procedure, shortened: (§2)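 Vero kidney epithelial cells exposed 72 h to test compound (final 200–0.1 μg/ml in DMEM; diluted from 10 mg/ml DMSO stocks). Viability read by CellTiter-Glo luminescence. IC50 is the concentration giving 50% viability loss, from curve fitting. Selectivity index is the cytotoxic IC50 divided by the MIC against S. aureus Newman.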

[10] = system: Streptococcus pyogenes ATCC 700294; assay: MIC, microbroth dilution, Streptococcus pyogenes; format: cell-based; details: for MIC: Streptococcus pyogenes, ATCC700294, read-out: MIC against Gram-positive bacteria, SP; for MIC against Gram-positive bacteria, SP: Streptococcus pyogenes ATCC 700294, 18–20 h
[11] = system: Clostridium difficile BAA 1803; assay: MIC, microbroth dilution, anaerobic, Clostridium difficile; format: cell-based; details: Brain-heart infusion broth, 24 h, anaerobic; for MIC against Gram-positive bacteria, CD: Clostridium difficile BAA 1803
[12] = system: methicillin-susceptible Staphylococcus aureus Newman; assay: MIC, microbroth dilution, MSSA; format: cell-based; details: S. aureus Newman; 18–20 h
Procedure, shortened: as §1

[13] = system: erythrocytes of defibrinated sheep blood; assay: Hemolysis assay; format: cell-based; details: sheep erythrocytes 5% in PBS, 37°C, 90 min
Procedure, shortened: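 Defibrinated sheep blood spun at 350 rcf for 20 min; plasma and buffy coat discarded. Erythrocytes washed three times in PBS pH 7.4, then made to a 5% v/v suspension. Suspension mixed 1:1 with two-fold serial dilutions of test compound, with Triton X-100 as positive control. Incubated 37°C for 90 min and centrifuged; supernatant OD540 read. Lysis = (sample − blank)/positive control; EC50 from curve fitting.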

[14] = system: panel of clinical relevant Gram-positive pathogens; assay: MIC, statements over the Gram-positive panel; format: cell-based; details: read-out: MIC over the Gram-positive panel
[15] = Cytotoxicity, CellTiter-Glo viability; format: cell-based; details: African green monkey, Vero cells (kidney epithelial cells; ATCC CCL-81)
Procedure, shortened: as §2

## C/C(O)=C1\C(=O)C(CC(C)C)N(C(=O)CCCCCc2ccccc2)C1=O (centres unmarked) [Compound 5, (Z)-3-(1-hydroxyethylidene)-5-isobutyl-1-(6-phenylhexanoyl)pyrrolidine-2,4-dione]
[1]; Mueller-Hinton broth, 18–20 h
  MIC against Gram-positive bacteria, EF: 0.78 mg/L (≈ 2.1 µM)
[2]
  MIC: > 200 mg/L
S. aureus Newman [3]
  physical integrity of the S. aureus membrane (propidium iodide uptake): did not disrupt the physical integrity
S. aureus Newman [4]
  dissipation of the membrane potential: slightly lower than reutericyclin
[5]
  MIC: 1.56 mg/L (≈ 4.2 µM)
[6]; MRSA N315
  fold improvement in activity over reutericyclin: 4 fold
[6]
  MIC: < 0.1 mg/L
S. aureus Newman [7]
  biosynthesis of DNA, RNA and protein: reduced
[8]; Strep. pneumoniae
  fold improvement in activity over reutericyclin: 4 fold
[8]
  MIC: 0.78 mg/L (≈ 2.1 µM)
[9]
  Selectivity index: 14
[10]; Strep. pyogenes
  fold improvement in activity over reutericyclin: 2 fold
[10]
  MIC: 3.13 mg/L (≈ 8.43 µM)

## (Z)-1-((E)-dec-2-enoyl)-3-(1-hydroxyethylidene)-5-isobutylpyrrolidine-2,4-dione [Compound 1, reference compound]
[1]; Mueller-Hinton broth, 18–20 h
  MIC against Gram-positive bacteria, EF: 0.20 mg/L
[2]
  MIC against Gram-positive bacteria, BA: 0.20 mg/L
S. aureus Newman [3]
  physical integrity of the S. aureus membrane (propidium iodide uptake): did not disrupt the physical integrity
S. aureus Newman [4]; listed as reutericyclin
  dissipation of the membrane potential: completely dissipated
[5]
  MIC against Gram-positive bacteria, BS: 0.39 mg/L
[11]
  MIC against Gram-positive bacteria, CD: 0.09 mg/L
[6]
  MIC against Gram-positive bacteria, MRSA: 0.4 mg/L
S. aureus Newman [7]
  biosynthesis of DNA, RNA and protein: reduced
[8]
  MIC against Gram-positive bacteria, SPn: 3.13 mg/L
[9]
  Cytotox IC50: 7.46 mg/L
[9]; listed as reutericyclin
  Cytotox IC50: 7.5 mg/L
[12]
  MIC against Gram-positive bacteria, MSSA: 0.78 mg/L
[13]
  Hemolysis EC50: 27.87 mg/L
[10]
  MIC against Gram-positive bacteria, SP: 6.25 mg/L

## CCCCCCC/C=C/C(=O)N1C(=O)/C(=C(\O)C2CCN(C(=O)OC(C)(C)C)CC2)C(=O)[C@H]1CC(C)C [Compound 10, tert-butyl4-((Z)-((R)-1-((E)-dec-2-enoyl)-5-isobutyl-2,4-dioxopyrrolidin-3-ylidene)(hydroxy)methyl) piperidine-1-carboxylate]
[1]; Mueller-Hinton broth, 18–20 h
  MIC against Gram-positive bacteria, EF: 0.39 mg/L (≈ 0.752 µM)
[2]
  MIC against Gram-positive bacteria, BA: 0.78 mg/L (≈ 1.5 µM)
[5]
  MIC against Gram-positive bacteria, BS: 1.56 mg/L (≈ 3.01 µM)
[11]
  MIC against Gram-positive bacteria, CD: 0.25 mg/L (≈ 0.482 µM)
[6]
  MIC against Gram-positive bacteria, MRSA: 0.2 mg/L (≈ 0.386 µM)
[8]
  MIC against Gram-positive bacteria, SPn: 3.13 mg/L (≈ 6.03 µM)
[9]
  Cytotox IC50: 14.22 mg/L
[12]
  MIC against Gram-positive bacteria, MSSA: 0.40 mg/L (≈ 0.771 µM)
[13]
  Hemolysis EC50: 61.61 mg/L
[10]
  MIC against Gram-positive bacteria, SP: 3.13 mg/L (≈ 6.03 µM)

## CC(=O)C1=C(O)C(CC(C)C)NC1=O (centres unmarked) [Compound 2, 3-acetyl-4-hydroxy-5-isobutyl-1H-pyrrol-2(5H)-one]
[14]
  MIC: > 200 mg/L
[1]; ATCC33186, read-out: MIC against Gram-positive bacteria, EF
  MIC: > 200 mg/L
[2]
  MIC: > 200 mg/L
S. aureus Newman [4]; up to 100 μM
  effect on the membrane potential: failed to affect the membrane potential
[5]
  MIC: > 200 mg/L
[6]
  MIC: > 200 mg/L
[8]
  MIC: > 200 mg/L
[15]
  IC50 at 72 h: 217 mg/L (≈ 1100 µM)
[9]
  Selectivity index: 1
[10]
  MIC: > 200 mg/L

## CCCCCCC/C=C/C(=O)N1C(=O)/C(=C(\O)c2ccc(F)cc2)C(=O)C1CC(C)C (centres unmarked) [Compound 13, (Z)-1-((E)-dec-2-enoyl)-3-((4-fluorophenyl)(hydroxy)methylene)-5-isobutylpyrrolidine-2,4-dione]
[14]
  MIC: < 1 mg/L
[1]; ATCC33186, read-out: MIC against Gram-positive bacteria, EF, Enterococcus faecalis ATCC 33186, Mueller-Hinton broth, 18–20 h
  MIC: 0.2 mg/L (≈ 0.466 µM)
[2]
  MIC: 0.39 mg/L (≈ 0.908 µM)
S. aureus Newman [3]
  physical integrity of the S. aureus membrane (propidium iodide uptake): did not disrupt the physical integrity
S. aureus Newman [4]
  dissipation of the membrane potential: reduced the membrane potential in a manner similar to reutericyclin
[5]
  MIC: 0.39 mg/L (≈ 0.908 µM)
[11]; Clostridioides difficile, BAA1803, 24 h, read-out: MIC against Gram-positive bacteria, CD, Clostridium difficile BAA 1803
  MIC: < 0.03 mg/L
[6]
  MIC: < 0.1 mg/L
S. aureus Newman [7]
  biosynthesis of DNA, RNA and protein: reduced
[8]
  MIC: 12.5 mg/L (≈ 29.1 µM)
[9]
  Selectivity index: 67
[10]
  MIC: 6.25 mg/L (≈ 14.6 µM)
